Screening results (PubChem)
Most compounds without a hit are left out; they make up all but 3.9% or so of the library.
CRFBP-R2 agonist: agonists of human CRF-binding protein/CRF-R2 receptor complex. HEK293 CRF-R2/CRF-BP, calcium dye fluorescence (FLIPR); percent of saturating CRF peptide response. activation, % at 13.2 µM. 350,000 compounds, 0.46% hits;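 active = activation of at least 50%, plus an integration ratio under a set limit after plate pattern correction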;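 note: plate controls were neutral control wells without compound for no effect and CRF at EC100 for full effect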
CRFBP-R2 block: CRF-BP/CRF-R2 complex antagonism; HEK293 CRF-R2/CRF-BP, CRF-induced calcium fluorescence; 350,000 compounds, 0.59% hits; AID 588475; inhibition, % at 11.8 µM;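 active = inhibition of the ligand-induced calcium signal above about 50% at the single tested concentration, limit read from the data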
TAAR1 antag: antagonists of human TAAR1 | CHO RD-HGA16 TAAR1, Fluo-8 calcium fluorescence, antagonist | Q96RJ0 | inhibition, % at 3 µM | 360,000 compounds, 1.5% hits;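 active = inhibition above a per-plate cutoff, the mean inhibition of test compounds on that plate plus 3 SD, cut at about 49% in these data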;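 note: 0% = DMSO plus EC80 beta-PEA response and 100% = DMSO alone without agonist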
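Assay system: CHO-derived RD-HGA16 cells stably expressing human TAAR1 plus Gα16. Timing: 140 s kinetic read after compound, 140 s after agonist. Technique: kinetic Fluo-8 calcium fluorescence measurement. Measure: % inhibition of agonist calcium response.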
ANO1 activ: mouse TMEM16A channel activation, primary screen. 340,000 compounds, 0.3% hits. B-score at 10 µM. HEK293 TMEM16A/YFP-H148Q/I152L, iodide quench fluorescence; stronger effect = lower value. AID 623877. Q8BHY3;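 active = fluorescence-ratio B-score plate-corrected deviation score at least 3 library SD below zero, with starting fluorescence score within 5 deviations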;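 note: channel opened by trigger with iodide after compound preincubation; score built on the fluorescence ratio of max minus min over baseline; more negative score means more quench and so TMEM16A activation or potentiation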
Target sequence (Q8BHY3 whole entry, looked up): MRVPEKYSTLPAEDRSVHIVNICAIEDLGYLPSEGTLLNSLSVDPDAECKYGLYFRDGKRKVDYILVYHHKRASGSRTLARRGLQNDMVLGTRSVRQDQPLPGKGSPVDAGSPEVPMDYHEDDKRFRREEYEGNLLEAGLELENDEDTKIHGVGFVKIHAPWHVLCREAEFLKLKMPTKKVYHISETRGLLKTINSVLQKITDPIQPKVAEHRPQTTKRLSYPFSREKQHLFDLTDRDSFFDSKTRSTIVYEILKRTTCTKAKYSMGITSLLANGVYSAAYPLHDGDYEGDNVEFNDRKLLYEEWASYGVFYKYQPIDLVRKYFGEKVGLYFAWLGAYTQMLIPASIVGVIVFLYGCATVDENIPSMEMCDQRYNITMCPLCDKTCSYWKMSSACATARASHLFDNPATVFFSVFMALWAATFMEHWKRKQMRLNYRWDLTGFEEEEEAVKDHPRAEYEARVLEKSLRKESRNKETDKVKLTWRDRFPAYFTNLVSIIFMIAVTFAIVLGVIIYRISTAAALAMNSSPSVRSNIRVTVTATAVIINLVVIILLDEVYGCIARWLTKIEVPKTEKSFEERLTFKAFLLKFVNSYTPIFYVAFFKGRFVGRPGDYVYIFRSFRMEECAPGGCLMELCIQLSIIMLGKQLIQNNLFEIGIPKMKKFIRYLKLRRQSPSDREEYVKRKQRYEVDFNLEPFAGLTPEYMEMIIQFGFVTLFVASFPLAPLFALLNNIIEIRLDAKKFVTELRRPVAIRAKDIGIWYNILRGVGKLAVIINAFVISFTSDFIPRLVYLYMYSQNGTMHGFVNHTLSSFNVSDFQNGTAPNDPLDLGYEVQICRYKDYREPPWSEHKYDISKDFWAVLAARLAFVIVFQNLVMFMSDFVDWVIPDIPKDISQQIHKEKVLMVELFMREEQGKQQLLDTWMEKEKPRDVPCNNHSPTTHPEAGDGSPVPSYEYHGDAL
ANO1 block: blocks the mouse calcium-activated chloride channel TMEM16A; Q8BHY3; HEK293 TMEM16A/YFP iodide influx fluorescence, ionomycin; normalized B-score (activity score, 25-100; higher = stronger inhibition) at 10 µM; 310,000 compounds, 1.2% hits; AID 588511;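 active = ratio plate-corrected score three or more library SD toward inhibition, starting fluorescence score within five deviations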;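 note: score derived from kinetic fluorescence span divided by baseline fluorescence per well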
TAAR1 agonist: agonists of human TAAR1 | 360,000 compounds, 0.99% hits | AID 624467 | activation, % at 3 µM | CHO RD-HGA16 TAAR1, Fluo-8 calcium fluorescence; vehicle wells 0%, saturating PEA agonist 100% | Q96RJ0;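 active = activation above the mean activation of all test compounds in the run plus 3 SD, cut at about 38% in these data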
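Test system: RD-HGA16 (CHO) cells co-expressing Gα16 and hTAAR1 / Benchmarks: DMSO vehicle as 0%, PEA at EC100 as 100% / Repeats: no replicates (n 1) / Measure: % activation from peak over basal fluorescence ratio, DMSO-to-PEA scaled / Timing: 17-24 h plating, Fluo-8 75 min 37 °C, 30 min RT / Technique: kinetic Fluo-8 calcium fluorescence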
* = called active by the depositor; i = inactive; . = no result shown.

SMILES	CRFBP-R2 agonist	CRFBP-R2 block	TAAR1 antag	ANO1 activ	ANO1 block	TAAR1 agonist
Cc1cccc(C)c1NC(=O)C(=O)NCC1CCCN1S(=O)(=O)c1cccs1 (configuration not stated)	-1	-4	-17	i	i	12
CC(=O)c1cccc(NC(=O)c2cc(-c3ccncc3)nc3ccccc23)c1	1	0	46	i	.	10
N/C(Cc1cccc2ccccc12)=N\OC(=O)c1cccs1	-2	2	.	i	i	.
CC(C(=O)Nc1ccc(F)cc1Cl)N1CCN(S(=O)(=O)c2cccs2)CC1 (configuration not stated)	1	9	-6	-21*	.	3
C=CCn1c(C)cc(C(=O)CSc2nc3ccccc3c(=O)[nH]2)c1C	1	-10	67*	i	i	17
O=C1c2ccccc2C(=O)N1CCc1nc(-c2ccncc2)no1	-1	-6	10	i	i	8
C=CC[C@H](CC(=O)N(CCO)Cc1ccccc1)C(=O)N[C@H](COC(=O)[C@@H](CC=C)CC(=O)OC(C)(C)C)Cc1ccccc1	-3	14	52*	i	.	11
CCCCOC(=O)Nc1ccccc1C(=O)OC	1	0	15	-13*	i	5
COc1ccc(S(=O)(=O)N(C)[C@H]2C[C@H]3c4cc(-c5ccccc5)ccc4CCN3C(=O)[C@H]2[C@H](C)O)cc1	6	-6	56*	.	.	8
N#CC1=C(SCC(=O)Nc2cccc3cccnc23)NC(=O)C(C#N)C12CCCCC2 (configuration not stated)	3	37	30	i	100*	12
Cc1ccccc1OCc1nc(-c2ccc(NC(=O)c3cccs3)cc2)no1	8	-6	18	i	i	2
Cc1ccc(NS(=O)(=O)c2ccc(C(=O)N3CCN(c4ncccn4)CC3)cc2)cc1	15	-22	5	i	25*	13
Cc1ccc([C@@H]2CC=C(C(=O)O)[C@H](c3ccccc3F)N2S(=O)(=O)c2ccc(C)cc2)cc1	1	3	30	-24*	i	12
O=C(Nc1ccc(O)cc1)/C(=C\C=C\c1ccccc1)NC(=O)c1ccccc1	0	6	50*	i	i	6
Cc1ccc(N/C(SCc2ccccc2C)=C(/C#N)C(=O)NCc2ccco2)cc1C	3	0	64*	i	i	0
COCCn1c(C)cc(C(=O)CSc2nc3ccccc3c(=O)[nH]2)c1C	0	1	45	i	i	18
COc1cccc(O)c1CN1CCC(C(=O)Nc2ccc(Oc3cccnc3)cc2)CC1	6	-11	7	i	i	7
COC(=O)C1=CN(Cc2ccc(C)cc2)C=C(C(=O)OC)C1c1ccc(F)c(F)c1	-1	12	5	i	i	0
O=C(CSc1nnc(Cn2nnc3ccccc32)o1)Nc1cccc(Cl)c1	0	11	18	i	i	7
O=C1Nc2cc(Cl)ccc2C1(N1CCNCC1)C(F)(F)F (configuration not stated)	0	2	12	i	i	0
O=C1C(Oc2ccc(Cl)cc2)C(c2ccc3c(c2)OCO3)N1CC1CCCO1 (configuration not stated)	0	-2	50*	i	i	14
COc1cccc2c1C(=O)c1c(O)c3c(c(O)c1C2=O)CC(O)(C(C)=O)CC3OC1CC(N(C)C)C(O)C(C)O1 (configuration not stated)	89*	-50	5	i	.	4
C=CCNc1ncnc2c1ncn2[C@H]1CN(Cc2ccco2)C[C@@H](CO)O1	.	.	-9	.	.	2
CCOc1ccccc1NC(=O)C1CCCN1S(=O)(=O)c1ccccc1C(F)(F)F (configuration not stated)	0	82*	-2	i	.	-1
